Reference: article PMC7383886 (Diabetes, Obesity & Metabolism, 2020)

How the values were obtained:
[1] = system: patients with T2D who were drug-naïve or on metformin; conditions: 4 mg once weekly; 12 weeks; EXCEED; cited from earlier work
[2] = system: patients with type 2 diabetes inadequately controlled on metformin; experiment: Body weight, LIBERATE 204; assay type: in vivo, human; conditions: mean (SD)
Method in brief: (§1)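 Adults 18–<75 y with T2D on stable metformin (≥1500 mg/d or maximum tolerated dose) had HbA1c 53–86 mmol/mol and BMI <40. They received double-blind sc test compound or placebo (0.53 mL prefilled syringe): 4 mg weekly on days 1, 8, 15 and 22, 8 mg on day 29, then the assigned dose on days 57 and 85. Measured at baseline and week 17 in the full analysis set; change analysed by MMRM (LS means, 95.1% CIs).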

[3] = system: patients with type 2 diabetes inadequately controlled on metformin; experiment: Neutralizing antibodies, cell-based cAMP-Glo assay; assay type: in vivo, human; conditions: any patient at any time
Method in brief: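 Neutralizing activity of anti-drug antibodies in patient samples was tested in a cell-based assay. Antibody-mediated inhibition of intracellular cAMP was read by cAMP-Glo luminescence; the assay was validated at a central laboratory. Patients received double-blind sc test compound or placebo.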

[4] = system: patients with type 2 diabetes inadequately controlled on metformin; experiment: Fasting plasma glucose; assay type: in vivo, human; conditions: mean (SD)
Method in brief: as §1

[5] = system: patients with type 2 diabetes inadequately controlled on metformin; experiment: Seven-point glucose profile; assay type: in vivo, human; conditions: full analysis set n = 52, mean (SD)
Method in brief: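 Patients self-measured glucose with a provided glucometer for a seven-point profile: 90 min pre- and postprandial readings plus bedtime, recorded in a diary. Mean daily glucose was derived from this profile. Dosing was double-blind sc, with metformin continued: 4 mg weekly ×4, 8 mg on day 29, then the assigned monthly dose on days 57 and 85. Full analysis set; change to week 17 analysed by MMRM with 95.1% CIs.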

[6] = system: patients with type 2 diabetes inadequately controlled on metformin; experiment: Vital signs, LIBERATE 204; assay type: in vivo, human; conditions: any post-baseline time point from week 2 to week 17 or at follow-up (week 23)
[7] = system: patients with type 2 diabetes inadequately controlled on metformin; experiment: Treatment-emergent adverse events and hypoglycaemia, LIBERATE 204; assay type: in vivo, human
Method in brief: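 Safety set comprised all patients receiving any study drug, grouped by treatment actually received; analysed descriptively. TEAEs were adverse events starting or worsening on or after the first dose. Hypoglycaemia AEs required confirmed blood glucose <3.9 mmol/L (<70 mg/dL), coded by MedDRA 16.1. Injection-site reactions and symptomatic hypoglycaemic episodes came from patient diaries. Dosing was double-blind sc on background metformin.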

[8] = system: patients with type 2 diabetes inadequately controlled on metformin; experiment: HbA1c, phase 2 trial LIBERATE 204; assay type: in vivo, human
Method in brief: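 HbA1c was assessed at week 17, after 16 weeks of double-blind sc treatment on background metformin. Dosing was 4 mg weekly for 4 weeks, 8 mg on day 29, then the assigned dose every 28 days; placebo was matched. The proportion reaching HbA1c <53 mmol/mol (<7%) was compared with placebo by Fisher's exact test in the full analysis set.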

[9] = system: patients with type 2 diabetes inadequately controlled on metformin; experiment: Anti-efpeglenatide antibodies, enzyme-linked immunosorbent assay; assay type: in vivo, human; conditions: log 2-expressed titre of at least 2
Method in brief: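 Anti-drug antibodies in patient blood samples were detected by ELISA with an absorbance plate read-out, validated at a central laboratory. Treatment-emergent antibodies were evaluated in the safety set of patients on double-blind sc dosing with background metformin.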

[10] = 8 mg once monthly sc, full analysis set n = 52
[11] = 12 mg once monthly sc, full analysis set n = 52
[12] = 16 mg once monthly sc, full analysis set n = 52
[13] = overall (8, 12 and 16 mg once monthly sc), full analysis set n = 156
[14] = 8 mg once monthly sc, safety set n = 52
[15] = 12 mg once monthly sc, safety set n = 52
[16] = 16 mg once monthly sc, safety set n = 53
[17] = overall (8, 12 and 16 mg once monthly sc), safety set n = 157

efpeglenatide
HbA1c reduction from baseline compared with once-daily liraglutide [1]: non‐inferior | Body weight at Week 17 [2, 10]: 89.98 (18.12) kg | Body weight at Week 17 [2, 11]: 91.87 (15.31) kg | Body weight at Week 17 [2, 12]: 85.72 (15.58) kg | Body weight at Week 17 [2, 13]: 89.26 (16.49) kg | Neutralizing antibodies [3]: no neutralizing antibodies were detected | FPG at Week 17 [4, 10]: 7.86 (2.28) mmol/L | FPG at Week 17 [4, 11]: 8.09 (2.28) mmol/L | FPG at Week 17 [4, 12]: 7.76 (1.93) mmol/L | FPG at Week 17 [4, 13]: 7.90 (2.16) mmol/L | Mean daily glucose at Week 17 ([5]; 8 mg once monthly sc): 8.76 (2.13) mmol/L | Mean daily glucose at Week 17 ([5]; 12 mg once monthly sc): 8.89 (2.50) mmol/L | Mean daily glucose at Week 17 ([5]; 16 mg once monthly sc): 8.49 (1.43) mmol/L | Mean changes from baseline in heart rate, temperature, systolic blood pressure or diastolic blood pressure [6]: no meaningful mean changes | Any TEAE [7, 14]: 43 (82.7) n (%) | Any TEAE leading to discontinuation [7, 14]: 6 (11.5) n (%) | Injection-site reaction [7, 14]: 4 (7.7) n (%) | SAEs: Any [7, 14]: 0 (0.0) n (%) | SAEs: GI disorders [7, 14]: 0 (0.0) n (%) | SAEs: Injury, poisoning and procedural complications [7, 14]: 0 (0.0) n (%) | SAEs: Neoplasms: benign, malignant and unspecified [7, 14]: 0 (0.0) n (%) | SAEs: Nervous system disorders [7, 14]: 0 (0.0) n (%) | SAEs: Psychiatric disorders [7, 14]: 0 (0.0) n (%) | TEAE: Diarrhoea [7, 14]: 9 (17.3) n (%) | TEAE: GI disorders [7, 14]: 26 (50.0) n (%) | TEAE: Nausea [7, 14]: 14 (26.9) n (%) | TEAE: Vomiting [7, 14]: 8 (15.4) n (%) | Any TEAE [7, 15]: 43 (82.7) n (%) | Any TEAE leading to discontinuation [7, 15]: 7 (13.5) n (%) | Injection-site reaction [7, 15]: 4 (7.7) n (%) | SAEs: Any [7, 15]: 5 (9.6) n (%) | SAEs: GI disorders [7, 15]: 1 (1.9) n (%) | SAEs: Injury, poisoning and procedural complications [7, 15]: 1 (1.9) n (%) | SAEs: Neoplasms: benign, malignant and unspecified [7, 15]: 1 (1.9) n (%) | SAEs: Nervous system disorders [7, 15]: 1 (1.9) n (%) | SAEs: Psychiatric disorders [7, 15]: 1 (1.9) n (%) | TEAE: Diarrhoea [7, 15]: 8 (15.4) n (%) | TEAE: GI disorders [7, 15]: 29 (55.8) n (%) | TEAE: Nausea [7, 15]: 24 (46.2) n (%) | TEAE: Vomiting [7, 15]: 13 (25.0) n (%) | Any TEAE [7, 16]: 43 (81.1) n (%) | Any TEAE leading to discontinuation [7, 16]: 8 (15.1) n (%) | Injection-site reaction [7, 16]: 2 (3.8) n (%) | SAEs: Any [7, 16]: 3 (5.7) n (%) | SAEs: GI disorders [7, 16]: 0 (0.0) n (%) | SAEs: Injury, poisoning and procedural complications [7, 16]: 1 (1.9) n (%) | SAEs: Neoplasms: benign, malignant and unspecified [7, 16]: 1 (1.9) n (%) | SAEs: Nervous system disorders [7, 16]: 1 (1.9) n (%) | SAEs: Psychiatric disorders [7, 16]: 0 (0.0) n (%) | TEAE: Diarrhoea [7, 16]: 11 (20.8) n (%) | TEAE: GI disorders [7, 16]: 31 (58.5) n (%) | TEAE: Nausea [7, 16]: 23 (43.4) n (%) | TEAE: Vomiting [7, 16]: 17 (32.1) n (%) | Hypoglycaemia TEAEs (blood glucose ≤3.9 mmol/L [≤70 mg/dL]) ([7]; any group): No hypoglycaemia TEAEs | AEs of acute or chronic pancreatitis ([7]; during the study): No AEs of acute or chronic pancreatitis were reported | Deaths ([7]; during the study): No deaths | Any TEAE [7, 17]: 129 (82.2) n (%) | Any TEAE leading to discontinuation [7, 17]: 21 (13.4) n (%) | Injection-site reaction [7, 17]: 10 (6.4) n (%) | SAEs: Any [7, 17]: 8 (5.1) n (%) | SAEs: GI disorders [7, 17]: 1 (0.6) n (%) | SAEs: Injury, poisoning and procedural complications [7, 17]: 2 (1.3) n (%) | SAEs: Neoplasms: benign, malignant and unspecified [7, 17]: 2 (1.3) n (%) | SAEs: Nervous system disorders [7, 17]: 2 (1.3) n (%) | SAEs: Psychiatric disorders [7, 17]: 1 (0.6) n (%) | TEAE: Diarrhoea [7, 17]: 28 (17.8) n (%) | TEAE: GI disorders [7, 17]: 86 (54.8) n (%) | TEAE: Nausea [7, 17]: 61 (38.9) n (%) | TEAE: Vomiting [7, 17]: 38 (24.2) n (%) | Patients with HbA1c <53 mmol/mol (7%) at Week 17 [8, 10]: 26 (50.0) n (%) | Patients with HbA1c <53 mmol/mol (7%) at Week 17 [8, 11]: 26 (50.0) n (%) | Patients with HbA1c <53 mmol/mol (7%) at Week 17 [8, 12]: 24 (46.2) n (%) | Patients with HbA1c <53 mmol/mol (7%) at Week 17 [8, 13]: 76 (48.7) n (%) | Antibody formation: Treatment-emergent (titre ≥2) [9, 14]: 5 (9.6) n (%) | Antibody formation: Treatment-emergent (titre ≥2) [9, 15]: 6 (11.5) n (%) | Antibody formation: Treatment-emergent (titre ≥2) [9, 16]: 4 (7.5) n (%)
